Laboratory results: paper PMC3382646 (Journal of Computer-Aided Molecular Design, 2011)

Biological target: T1, Bovine pancreatic trypsin (Bos taurus, UniProt P00760)
T1 sequence (P00760 24-246): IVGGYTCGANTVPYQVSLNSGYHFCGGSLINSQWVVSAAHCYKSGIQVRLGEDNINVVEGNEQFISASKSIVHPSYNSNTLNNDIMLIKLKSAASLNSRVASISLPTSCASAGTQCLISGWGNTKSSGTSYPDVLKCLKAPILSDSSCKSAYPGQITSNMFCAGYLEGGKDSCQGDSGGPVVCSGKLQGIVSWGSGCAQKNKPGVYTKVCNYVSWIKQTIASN
Experiment: X-ray crystallography of fragments soaked into trypsin crystals
Conditions: two-step soak, 24-48 h each, crystals in P212121, pH 5.8
Method in brief: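 Crystals soaked in DMSO-derived fragment/cryoprotectant mix, then transferred to fresh mix. At least two crystals per soak, liquid-nitrogen cooled; synchrotron, 181 × 1° frames, 1–3 s. Automated processing, ligand placed in active-site density, manual rebuilding.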

## NCc1cccc(N2CCCC2)c1 [CC 38513]
  Soaked fragment density: Yes
